ChEMBL document CHEMBL1132347, “Cytotoxicity of 2,2':6',2' '-terpyridineplatinum(II) complexes against human ovarian carcinoma” (J Med Chem, 1999)
Where “and” joins values, the source holds several entries; their conditions need not be identical. Identical values can stand only once.

Legend:
Assay type in all cases: functional, cell-based
A2780 [1] = experiment: In vitro inhibition of human ovarian cell line, resistant to cisplatin (A2780cisR).
Summary of the method: (§1)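 Single viable cells seeded at 4000-5000/well in DMEM with 10% fetal calf serum and left to attach overnight. Compounds dissolved in water and added at once, 10 concentrations per drug, 4 wells per concentration, 96 h exposure. Cell number in treated versus control wells read by sulforhodamine B staining; IC50 is the concentration cutting absorbance by 50% relative to controls.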

A2780 [2] = experiment: In vitro inhibition of human ovarian cell line A2780; summary of the method: as §1
CH1 [3] = experiment: In vitro inhibition of human ovarian cell line (CH1); summary of the method: as §1
CH1 [4] = experiment: In vitro inhibition of human ovarian cell line, resistant to cisplatin (CH1cisR).; summary of the method: as §1
CH1 [5] = experiment: In vitro inhibition of human ovarian cell line, resistant to doxorubicin (CH1doxR).; summary of the method: as §1
SK-OV-3 = experiment: In vitro inhibition of human ovarian cell line SKOV-3.; summary of the method: as §1
A2780 [6] = experiment: Resistance factor, (IC50 of A2780 cisR cisR / IC50 of A2780); details: Homo sapiens
CH1 [7] = experiment: Resistance factor, (IC50 of CH1 cisR / IC50 of CH1); details: Homo sapiens; CH1cisR
CH1 [8] = experiment: Resistance factor, (IC50 of CH1 doxR / IC50 of CH1); details: Homo sapiens

IC50 (A2780 [1]) [µM] | IC50 (A2780 [2]) [µM] | IC50 (CH1 [3]) [µM] | IC50 (CH1 [4]) [µM] | IC50 (CH1 [5]) [µM] | IC50 (SK-OV-3) [µM] | Substance | Resistance factor (A2780 [6]) | Resistance factor (CH1 [7]) | Resistance factor (CH1 [8])
29.5 | 39 | 5 | 5.8 | 1.05 | – | (2,2':6',2''-terpyridine)platinum (II) complex [listing 1 of 10 here] | – | – | –
6.6 | 4.75 | 2.15 | – | – | 1.8 | 4'-chloro-2,2':6,2''-Terpyridineplatinum (II) complex [listing 1 of 4 here] | – | – | –
1.4 | 2.4 | 1.4 | 1.8 | 0.46 | 5.1 | 4'-chloro-2,2':6,2''-Terpyridineplatinum (II) complex [listing 2 of 4 here] | – | – | –
– | – | – | – | – | – | CISPLATIN [listing 1 of 2 here] | 16.6 | 3 | 1.2
6.7 | 5.8 | 2.1 | 2.1 | 0.85 | 9.2 | (2,2':6',2''-terpyridine)platinum (II) complex [listing 2 of 10 here] | – | – | –
– | – | – | – | – | – | (2,2':6',2''-terpyridine)platinum (II) complex [listing 3 of 10 here] | 1.3 [middle of 6 runs] | 0.9 (3×) and 1 (2×) and 1.2 (3×) | –
92 | 40 | 14 | 12.5 | 5 | 17 | (2,2':6',2''-terpyridine)platinum (II) complex [listing 4 of 10 here] | – | – | –
21.5 | 16 | 6.1 | 7.5 | 3.95 | 13 | (2,2':6',2''-terpyridine)platinum (II) complex [listing 5 of 10 here] | – | – | –
– | – | – | – | – | – | CARBOPLATIN [listing 1 of 2 here] | – | 2.3 | 1
25 | 27 | 7.2 | 8.9 | 1.5 | 13.5 | (2,2':6',2''-terpyridine)platinum (II) complex [listing 6 of 10 here] | – | – | –
11 | > 25 | 2.05 | 2.15 | 0.71 | 3.5 | 4'-chloro-2,2':6,2''-Terpyridineplatinum (II) complex [listing 3 of 4 here] | – | – | –
– | 21.5 | 15.5 | 14 | 5.4 | > 100 | (2,2':6',2''-terpyridine)platinum (II) complex [listing 7 of 10 here] | – | – | –
– | – | > 100 | > 100 | 17.5 | – | (2,2':6',2''-terpyridine)platinum (II) complex [listing 8 of 10 here] | – | – | –
23.5 | 11.5 | 5.2 | 4.5 | 3.75 | 15 | (2,2':6',2''-terpyridine)platinum (II) complex [listing 9 of 10 here] | – | – | –
– | – | – | – | – | – | 4'-chloro-2,2':6,2''-Terpyridineplatinum (II) complex [listing 4 of 4 here] | 1.4 and 0.6 | 1 (2×) and 1.3 | 0.3
> 100 | 35 | 6.2 | 14 | 6 | > 100 | CARBOPLATIN [listing 2 of 2 here] | – | – | –
8.8 | 0.53 | 0.4 | 1.2 | 0.5 | 2.25 | CISPLATIN [listing 2 of 2 here] | – | – | –
> 100 | – | 17.5 | 18 | 5.7 | 24 | (2,2':6',2''-terpyridine)platinum (II) complex [listing 10 of 10 here] | – | – | –
